ChEMBL document CHEMBL3860088, “Design, synthesis, and evaluation of novel porcupine inhibitors featuring a fused 3-ring system based on the 'reversed' amide scaffold” (Bioorg Med Chem, 2016)
One block for each molecule: values may come before it. Calls of active or inactive are those of the source. No cut-off for these calls is given here.

Tests used:
[1] = target: T1, Protein-serine O-palmitoleoyltransferase porcupine (Homo sapiens) (UniProt Q9H237); assay: Inhibition of porcupine in HEK293T cells transfected with pLibin-WNT3A plasmid assessed as reduction in Wnt3A secretion into cell culture medium at 0.1 uM after 48 hrs by Western blot method; assay type: cell-based; conditions: HEK-293T
T1 sequence (whole entry): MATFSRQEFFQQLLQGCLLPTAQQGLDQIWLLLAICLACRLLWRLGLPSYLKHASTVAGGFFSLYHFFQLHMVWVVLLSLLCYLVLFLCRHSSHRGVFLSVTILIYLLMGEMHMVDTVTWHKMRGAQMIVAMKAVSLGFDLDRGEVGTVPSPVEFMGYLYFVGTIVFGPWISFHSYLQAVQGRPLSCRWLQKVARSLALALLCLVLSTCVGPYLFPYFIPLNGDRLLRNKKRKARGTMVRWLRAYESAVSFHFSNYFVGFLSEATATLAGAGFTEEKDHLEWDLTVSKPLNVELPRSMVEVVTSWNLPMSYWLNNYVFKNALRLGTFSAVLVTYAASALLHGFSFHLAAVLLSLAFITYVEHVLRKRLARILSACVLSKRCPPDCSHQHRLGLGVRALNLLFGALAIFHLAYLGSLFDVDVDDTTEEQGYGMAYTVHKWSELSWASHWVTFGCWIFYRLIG
Method in brief: (§1)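 Cells were HEK293T transfected with pLinbin-Wnt3A plasmid or vehicle control, then exposed to compound (0.1 µM) or left untreated. After 48 h, Western blot was run on both the cell lysate and the culture medium to follow Wnt3A.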

[2] = target: T2, Protein-serine O-palmitoleoyltransferase porcupine (Mus musculus, UniProt Q9JJJ7); assay: Inhibition of porcupine in mouse L Wnt3A cells co-cultured with HEK293 cells after 48 hrs by Super-top flash reporter gene assay; assay type: cell-based
T2 sequence (Q9JJJ7 whole entry): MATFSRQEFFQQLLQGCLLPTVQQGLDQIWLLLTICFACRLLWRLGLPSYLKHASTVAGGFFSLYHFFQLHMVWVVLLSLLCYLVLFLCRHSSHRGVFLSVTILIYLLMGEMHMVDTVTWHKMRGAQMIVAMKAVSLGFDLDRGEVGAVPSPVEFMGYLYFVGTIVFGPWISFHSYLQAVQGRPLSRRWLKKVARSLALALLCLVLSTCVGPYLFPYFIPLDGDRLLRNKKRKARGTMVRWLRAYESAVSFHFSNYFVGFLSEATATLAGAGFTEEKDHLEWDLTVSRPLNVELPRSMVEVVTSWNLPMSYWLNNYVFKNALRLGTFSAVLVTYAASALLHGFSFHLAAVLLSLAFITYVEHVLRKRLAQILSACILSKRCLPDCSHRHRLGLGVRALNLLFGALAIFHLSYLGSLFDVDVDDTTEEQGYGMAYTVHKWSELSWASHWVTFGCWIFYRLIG
Method in brief: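 Readout was luminescence inhibition in a co-culture of Wnt-producing LWnt3A cells with Wnt-responding HEK293 cells. Values are geometric means of at least two runs ± SEM, with a reference inhibitor run as a standard in every assay.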

[3] = Solubility of the compound in FaSSIF at pH 6.5 at 4 mg/ml by LC-MS/MS analysis; assay type: physicochemical
Method in brief: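 HCl salt suspended at 4 mg/mL in FaSSIF (pH 6.5), shaken 1 h, then equilibrated overnight at room temperature. After centrifugation, supernatant concentration was measured by LC-MS/MS.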

[4] = Chemical stability in simulated gastric fluid assessed as remaining compound levels at 200 uM at 40 degC after 24 hrs by HPLC method; assay type: ADME; conditions: read-out: Stability
Method in brief: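 Test compound held at 200 µM in simulated gastric fluid, 40 °C for 24 h; remaining compound then assessed.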

[5] = Half life in human liver microsomes at 1 uM preincubated for 10 mins followed by NADPH addition measured for 30 to 60 mins by LC-MS/MS analysis; assay type: ADME
[6] = Intrinsic clearance in mouse liver microsomes at 1 uM preincubated for 10 mins followed by NADPH addition measured for 30 to 60 mins by LC-MS/MS analysis; assay type: ADME; conditions: read-out: CLH
[7] = Half life in mouse liver microsomes at 1 uM preincubated for 10 mins followed by NADPH addition measured for 30 to 60 mins by LC-MS/MS analysis; assay type: ADME
[8] = Metabolic stability in rat plasma assessed as remaining compound levels at 1 uM after 8 hrs by LC-MS/MS analysis; assay type: ADME, cell-free; conditions: read-out: Stability
[9] = Intrinsic clearance in human liver microsomes at 1 uM preincubated for 10 mins followed by NADPH addition measured for 30 to 60 mins by LC-MS/MS analysis; assay type: ADME; conditions: read-out: CLH
[10] = Half life in rat liver microsomes at 1 uM preincubated for 10 mins followed by NADPH addition measured for 30 to 60 mins by LC-MS/MS analysis; assay type: ADME
[11] = Effect on Wnt3A level in HEK293T cells transfected with pLibin-WNT3A plasmid at 0.1 uM after 48 hrs by Western blot method; assay type: ADME, cell-based; conditions: human, hek-293t; method in brief: as §1
[12] = Intrinsic clearance in rat liver microsomes at 1 uM preincubated for 10 mins followed by NADPH addition measured for 30 to 60 mins by LC-MS/MS analysis; assay type: ADME; conditions: read-out: CLH
CYP2C19 = CYP2C19 (Homo sapiens, UniProt P33261); assay: Inhibition of CYP2C19 in human liver microsomes at 10 uM preincubated for 10 mins followed by NADPH addition measured after 10 mins by LC-MS/MS analysis; assay type: ADME
CYP2C9 = CYP2C9 (Homo sapiens, UniProt P11712); assay: Inhibition of CYP2C9 in human liver microsomes at 10 uM preincubated for 10 mins followed by NADPH addition measured after 10 mins by LC-MS/MS analysis; assay type: ADME
CYP2D6 = CYP2D6 (Homo sapiens, UniProt P10635); assay: Inhibition of CYP2D6 in human liver microsomes at 10 uM using dextromethorphan as substrate preincubated for 10 mins followed by NADPH addition measured after 10 mins by LC-MS/MS analysis; assay type: ADME; conditions: probe dextromethorphan
CYP1A2 = target: T3, CYP1A2 (Homo sapiens, UniProt P05177); assay: Inhibition of CYP1A2 in human liver microsomes at 10 uM preincubated for 10 mins followed by NADPH addition measured after 10 mins by LC-MS/MS analysis; assay type: ADME
T3 sequence (P05177 whole entry): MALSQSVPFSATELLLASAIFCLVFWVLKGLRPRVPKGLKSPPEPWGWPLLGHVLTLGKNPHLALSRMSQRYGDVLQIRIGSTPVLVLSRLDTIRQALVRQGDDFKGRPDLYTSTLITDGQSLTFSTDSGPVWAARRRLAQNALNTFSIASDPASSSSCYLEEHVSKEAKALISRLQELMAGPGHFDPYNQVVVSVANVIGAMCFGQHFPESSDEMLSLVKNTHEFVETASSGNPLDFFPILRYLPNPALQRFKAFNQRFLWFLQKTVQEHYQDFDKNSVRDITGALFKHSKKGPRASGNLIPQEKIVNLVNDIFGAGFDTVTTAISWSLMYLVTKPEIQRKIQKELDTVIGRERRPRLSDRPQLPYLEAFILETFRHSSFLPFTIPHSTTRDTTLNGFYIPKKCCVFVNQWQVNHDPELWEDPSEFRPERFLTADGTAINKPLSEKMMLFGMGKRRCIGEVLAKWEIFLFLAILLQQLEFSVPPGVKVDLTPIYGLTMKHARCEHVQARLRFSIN

CYP3A4 = CYP3A4 (Homo sapiens, UniProt P08684); assay: Inhibition of CYP3A4 in human liver microsomes at 10 uM using midazolam as substrate preincubated for 10 mins followed by NADPH addition measured after 10 mins by LC-MS/MS analysis; assay type: ADME; conditions: probe midazolam
Sequence of CYP3A4 (P08684 whole entry): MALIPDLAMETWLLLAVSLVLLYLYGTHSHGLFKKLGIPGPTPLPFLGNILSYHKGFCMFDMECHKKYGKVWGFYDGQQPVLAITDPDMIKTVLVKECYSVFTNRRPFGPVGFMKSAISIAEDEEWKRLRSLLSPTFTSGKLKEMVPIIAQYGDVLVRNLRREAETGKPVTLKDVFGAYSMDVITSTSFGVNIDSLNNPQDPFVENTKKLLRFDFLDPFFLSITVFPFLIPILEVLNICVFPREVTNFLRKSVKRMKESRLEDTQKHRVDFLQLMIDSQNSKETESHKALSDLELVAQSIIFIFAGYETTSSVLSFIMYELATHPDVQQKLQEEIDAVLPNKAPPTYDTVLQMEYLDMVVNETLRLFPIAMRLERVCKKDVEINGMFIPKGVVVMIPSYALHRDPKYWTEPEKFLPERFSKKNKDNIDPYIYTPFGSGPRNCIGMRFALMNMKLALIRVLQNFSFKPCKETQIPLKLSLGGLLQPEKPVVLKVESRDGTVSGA

Sequence of CYP2D6 (P10635 whole entry): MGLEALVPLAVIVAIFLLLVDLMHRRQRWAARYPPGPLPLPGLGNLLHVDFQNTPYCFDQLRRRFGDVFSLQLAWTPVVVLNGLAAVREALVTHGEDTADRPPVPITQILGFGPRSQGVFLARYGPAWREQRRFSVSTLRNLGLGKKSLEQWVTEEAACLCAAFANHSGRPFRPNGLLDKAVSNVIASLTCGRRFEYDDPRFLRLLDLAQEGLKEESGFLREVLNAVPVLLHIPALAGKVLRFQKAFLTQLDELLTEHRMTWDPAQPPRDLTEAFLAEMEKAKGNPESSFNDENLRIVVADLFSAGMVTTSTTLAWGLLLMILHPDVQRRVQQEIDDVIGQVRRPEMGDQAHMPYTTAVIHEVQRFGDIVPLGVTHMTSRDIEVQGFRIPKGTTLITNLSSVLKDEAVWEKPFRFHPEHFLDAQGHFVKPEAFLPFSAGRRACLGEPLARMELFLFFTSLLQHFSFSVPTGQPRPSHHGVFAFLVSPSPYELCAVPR
Sequence of CYP2C9 (P11712 whole entry): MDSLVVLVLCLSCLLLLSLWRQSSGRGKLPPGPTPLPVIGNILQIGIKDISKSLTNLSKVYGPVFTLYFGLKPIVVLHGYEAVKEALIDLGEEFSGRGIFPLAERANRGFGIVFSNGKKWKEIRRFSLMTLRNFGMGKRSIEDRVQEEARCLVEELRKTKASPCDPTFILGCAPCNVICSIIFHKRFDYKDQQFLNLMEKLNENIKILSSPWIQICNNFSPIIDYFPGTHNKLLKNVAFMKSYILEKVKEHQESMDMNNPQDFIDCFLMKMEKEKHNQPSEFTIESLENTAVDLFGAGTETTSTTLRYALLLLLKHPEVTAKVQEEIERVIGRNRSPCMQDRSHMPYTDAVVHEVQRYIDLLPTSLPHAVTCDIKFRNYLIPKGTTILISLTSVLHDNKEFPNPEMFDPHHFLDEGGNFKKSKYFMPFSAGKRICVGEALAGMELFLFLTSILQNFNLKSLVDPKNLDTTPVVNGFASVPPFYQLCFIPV
Sequence of CYP2C19 (P33261 whole entry): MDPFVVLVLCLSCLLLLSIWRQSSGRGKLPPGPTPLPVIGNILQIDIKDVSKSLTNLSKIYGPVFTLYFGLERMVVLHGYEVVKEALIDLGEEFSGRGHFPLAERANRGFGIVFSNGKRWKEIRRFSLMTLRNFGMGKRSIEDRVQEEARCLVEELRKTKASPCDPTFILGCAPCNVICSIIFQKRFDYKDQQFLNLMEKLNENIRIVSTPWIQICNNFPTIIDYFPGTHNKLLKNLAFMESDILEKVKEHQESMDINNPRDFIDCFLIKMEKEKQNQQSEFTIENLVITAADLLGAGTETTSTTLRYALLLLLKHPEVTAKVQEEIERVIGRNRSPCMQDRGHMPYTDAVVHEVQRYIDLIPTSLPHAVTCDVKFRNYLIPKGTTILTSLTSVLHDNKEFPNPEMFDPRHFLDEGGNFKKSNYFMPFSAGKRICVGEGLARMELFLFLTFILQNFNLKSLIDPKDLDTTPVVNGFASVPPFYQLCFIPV

Structure (SMILES): Cc1cc(-c2ccc(CNC(=O)c3ccc4c(c3)[nH]c3ccccc34)cc2)ccn1 [listing 1 of 2 here]
inhibition [1]: Active

Structure (SMILES): Cc1cc(-c2ccc(CNC(=O)c3ccc4c(c3)C(F)(F)c3ccccc3-4)cc2)ccn1
IC50 [2]: 0.06 µM

Structure (SMILES): Cc1cc(-c2ccc(CNC(=O)c3ccc4c(c3)C(=O)c3ccccc3-4)cc2)ccn1
IC50 [2]: 0.085 µM

Structure (SMILES): Cc1cc(-c2ccc(CNC(=O)c3ccc4c(c3)[nH]c3ccccc34)cc2)ccn1.Cl
solubility [3]: 0.16 µM

Structure (SMILES): O=C(NCc1ccc2cnccc2c1)c1ccc2c(c1)[nH]c1ccccc12
IC50 [2]: 0.207 µM

Structure (SMILES): Cc1cc(-c2ccc(CNC(=O)c3ccc4c(c3)[nH]c3ccccc34)nc2)ccn1
IC50 [2]: 0.018 µM

Structure (SMILES): Cc1cc(-c2ccc(CNC(=O)c3ccc4c5ccccc5n(C)c4c3)cc2)ccn1
IC50 [2]: > 1 µM

Structure (SMILES): O=C(NCc1ccc2c(c1)oc1ccccc12)c1ccc(-c2cnccn2)cc1
IC50 [2]: 0.701 µM

Structure (SMILES): Cc1cc(-c2ncc(CNC(=O)c3ccc4c(c3)C(=O)c3ccccc3-4)cc2F)ccn1
IC50 [2]: 0.044 µM

Structure (SMILES): O=C(NCc1ccc2c(c1)Cc1ccccc1-2)c1ccc(-c2cnccn2)cc1
IC50 [2]: > 1 µM

Structure (SMILES): Cc1cc(-c2ncc(CNC(=O)c3ccc4c(c3)C(F)(F)c3ccccc3-4)cc2F)ccn1
IC50 [2]: 0.016 µM

Structure (SMILES): Cc1cc(-c2ncc(CNC(=O)c3ccc4c5ccccc5n(C)c4c3)cc2F)ccn1
IC50 [2]: 0.175 µM

Structure (SMILES): O=C(NCc1ccc2c(c1)Cc1ccccc1-2)c1ccc(-c2ccccc2)cc1
IC50 [2]: > 1 µM

Structure (SMILES): O=C(NCc1ccc(-c2ccncc2)cc1)c1ccc2c(c1)[nH]c1ccccc12
IC50 [2]: 0.018 µM

Structure (SMILES): Cn1nccc1-c1ccc(CNC(=O)c2ccc3c(c2)[nH]c2ccccc23)cc1
IC50 [2]: 0.13 µM

Structure (SMILES): Cc1cc(-c2ncc(CNC(=O)c3ccc4c(c3)[nH]c3ccccc34)cc2F)ccn1.Cl
solubility [3]: 1.24 µM

Structure (SMILES): Cc1cc(-c2ncc(CNC(=O)c3ccc4c(c3)[nH]c3ccccc34)cc2F)ccn1 [listing 1 of 2 here]
inhibition [1]: Active

Structure (SMILES): O=C(NCc1ccc(-n2ccnc2)cc1)c1ccc2c(c1)[nH]c1ccccc12
IC50 [2]: 0.314 µM

Structure (SMILES): Cc1cc(-c2ccc(CNC(=O)c3ccc4c(c3)Cc3ccccc3-4)cc2)ccn1
IC50 [2]: 0.035 µM

Structure (SMILES): Cc1cn(-c2ccc(CNC(=O)c3ccc4c(c3)[nH]c3ccccc34)cc2)cn1
IC50 [2]: 0.119 µM

Second part, led by results:

IC50 [2]: 0.01 µM
Structure (SMILES): Cc1cc(-c2ncc(CNC(=O)c3ccc4c(c3)[nH]c3ccccc34)cc2C)ccn1

remaining at 24 h, 200 µM [4]: 66%
inhibition [1]: Active
half-life at 1 µM [5]: 9.35 h
CLint scaled at 1 µM [6]: 1.32 L/h/kg
half-life at 1 µM [7]: 4.62 h
remaining at 8 h, 1 µM [8]: 100%
CLint scaled at 1 µM [9]: 0.12 L/h/kg
half-life at 1 µM [10]: 12.8 h
IC50 [2]: 0.0009 µM
CLint scaled at 1 µM [12]: 0.18 L/h/kg
Structure (SMILES): Cc1cc(-c2ncc(CC(=O)Nc3ccc(-c4cnccn4)cn3)cc2C)ccn1 [WNT-974]
Activity [11]: Non-Toxic

IC50 [2]: 0.013 µM
Structure (SMILES): N#Cc1ccc2cc(CNC(=O)c3ccc4c(c3)[nH]c3ccccc34)ccc2c1

IC50 [2]: 0.001 µM
Structure (SMILES): Cc1cc(-c2ccc(CNC(=O)c3ccc(-c4ccccc4)cc3)cc2)ccn1

IC50 [2]: 0.0092 µM
Structure (SMILES): Cc1cc(-c2ncc(CNC(=O)c3ccc4c(c3)Cc3ccccc3-4)cc2F)ccn1

remaining at 24 h, 200 µM [4]: 100%
inhibition at 10 min, 10 µM (CYP2C19): 59%
half-life at 1 µM [5]: 0.517 h
CLint scaled at 1 µM [6]: 6.54 L/h/kg
half-life at 1 µM [7]: 0.917 h
inhibition at 10 min, 10 µM (CYP2C9): 31%
inhibition at 10 min, 10 µM (CYP2D6): 37%
inhibition at 10 min, 10 µM (CYP1A2): 73%
remaining at 8 h, 1 µM [8]: 100%
inhibition at 10 min, 10 µM (CYP3A4): 69%
CLint scaled at 1 µM [9]: 3.42 L/h/kg
half-life at 1 µM [10]: 1.33 h
IC50 [2]: 0.0005 µM
CLint scaled at 1 µM [12]: 1.44 L/h/kg
Structure (SMILES): Cc1cc(-c2ncc(CNC(=O)c3ccc4c(c3)[nH]c3ccccc34)cc2F)ccn1 [listing 2 of 2 here]
Activity [11]: Non-Toxic

IC50 [2]: 0.0091 µM
Structure (SMILES): Cc1cc(-c2ccc(CNC(=O)c3ccc4c(c3)oc3ccccc34)cc2)ccn1

IC50 [2]: 0.0062 µM
Structure (SMILES): Cc1cc(-c2ccc(CNC(=O)c3ccc4c(c3)[nH]c3ccccc34)cn2)ccn1

remaining at 24 h, 200 µM [4]: 100%
inhibition at 10 min, 10 µM (CYP2C19): 8%
half-life at 1 µM [5]: 0.5 h
CLint scaled at 1 µM [6]: 8.46 L/h/kg
half-life at 1 µM [7]: 0.717 h
inhibition at 10 min, 10 µM (CYP2C9): -22%
inhibition at 10 min, 10 µM (CYP2D6): 9%
inhibition at 10 min, 10 µM (CYP1A2): 64%
remaining at 8 h, 1 µM [8]: 100%
inhibition at 10 min, 10 µM (CYP3A4): 7%
CLint scaled at 1 µM [9]: 3.54 L/h/kg
half-life at 1 µM [10]: 4.62 h
IC50 [2]: 0.0075 µM
CLint scaled at 1 µM [12]: 0.42 L/h/kg
Structure (SMILES): Cc1cc(-c2ccc(CNC(=O)c3ccc4c(c3)[nH]c3ccccc34)cc2)ccn1 [listing 2 of 2 here]
Activity [11]: Non-Toxic

IC50 [2]: 0.0031 µM
Structure (SMILES): Cc1cc(-c2ncc(CNC(=O)c3ccc4c(c3)oc3ccccc34)cc2F)ccn1
